Results from ChEMBL document CHEMBL4017446, “Discovery of (2-aminophenyl)methanol as a new molecular chaperone that rescues the localization of P123S mutant pendrin stably expressed in HEK293 cells” (Bioorg Med Chem, 2017).
Calls of active or inactive are those of the source. No cut-off for these calls is given here.

Key:
HEK293 [1] = test: Cytotoxicity against HEK293 cells harboring pendrin P123S mutant after 72 hrs by MTT assay; type: cell-based; conditions: Homo sapiens, HEK293, 72 h
Outline: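 Stable P123S pendrin HEK293 cells were seeded at 5 × 10^4 cells/well and preincubated 12 h at 37 °C. Cells were then exposed to compound at various concentrations in RPMI-1640 for 72 h. Viability was measured by MTT, and IC50 was taken from semilogarithmic dose-response plots. Triplicate experiments.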

[2] = tested on: T1, Pendrin (Homo sapiens), O43511 [P123S]; test: Chaperone activity at recombinant human C-terminal FLAG-tagged pendrin P123S mutant expressed in HEK293 cells assessed as intracellular localization of mutant protein in plasma membrane at 10 mM incubated for 12 hrs followed by compound washout measured after 6 hrs by DAPI staining based immunofluorescence microscopic analysis; type: cell-based
T1 sequence (whole entry): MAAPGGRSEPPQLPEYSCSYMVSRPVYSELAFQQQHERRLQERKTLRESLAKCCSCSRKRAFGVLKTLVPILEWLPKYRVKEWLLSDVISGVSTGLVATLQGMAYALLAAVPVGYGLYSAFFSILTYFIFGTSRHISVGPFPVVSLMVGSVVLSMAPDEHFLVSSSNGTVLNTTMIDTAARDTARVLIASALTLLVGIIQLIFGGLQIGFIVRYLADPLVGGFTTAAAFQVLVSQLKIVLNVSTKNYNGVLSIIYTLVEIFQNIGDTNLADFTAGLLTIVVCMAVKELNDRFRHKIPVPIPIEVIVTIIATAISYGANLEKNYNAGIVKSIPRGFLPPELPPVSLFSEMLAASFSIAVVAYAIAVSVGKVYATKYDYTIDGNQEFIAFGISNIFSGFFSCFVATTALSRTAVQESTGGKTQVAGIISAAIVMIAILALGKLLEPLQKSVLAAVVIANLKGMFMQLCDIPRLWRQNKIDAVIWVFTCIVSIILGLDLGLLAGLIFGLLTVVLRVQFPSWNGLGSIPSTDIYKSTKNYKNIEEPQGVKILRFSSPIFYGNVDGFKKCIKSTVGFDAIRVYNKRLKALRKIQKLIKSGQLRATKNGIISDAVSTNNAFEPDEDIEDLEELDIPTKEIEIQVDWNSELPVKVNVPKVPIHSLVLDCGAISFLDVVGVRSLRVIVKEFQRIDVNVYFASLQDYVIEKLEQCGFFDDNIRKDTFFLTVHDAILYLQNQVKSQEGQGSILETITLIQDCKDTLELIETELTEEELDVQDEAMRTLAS
Outline: (§1)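 Stable P123S pendrin HEK293 cells (5 × 10^4/well) were exposed to compound or 0.1% DMSO for 12 h, washed with PBS, then kept in fresh medium for 0, 6 or 12 h. They were then anti-FLAG/DAPI immunostained and imaged by confocal microscopy to follow pendrin distribution at the plasma membrane. Triplicate experiments.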

[3] = tested on: T1, Pendrin (Homo sapiens), O43511 [P123S]; test: Chaperone activity at recombinant human C-terminal FLAG-tagged pendrin P123S mutant expressed in HEK293 cells assessed as fluorescence intensity ratio of plasma membrane to cytoplasm at 10 mM measured after 12 hrs by DAPI staining based immunofluorescence microscopic method; type: cell-based
Outline: (§2)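 Stable HEK293 line expressing FLAG-tagged P123S pendrin, grown in 10% FBS-RPMI-1640, treated 12 h with compound or vehicle (0.1% DMSO) in 35 mm dishes. Cells were fixed in 4% paraformaldehyde, stained with anti-FLAG primary antibody, Alexa Fluor 546 secondary and DAPI, and imaged by confocal microscopy. Mean intensities of 20 regions ([…]) in plasma membrane and cytoplasm gave the M/C ratio; 6–9 cells averaged.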

[4] = tested on: T1, Pendrin (Homo sapiens), O43511 [P123S]; test: Chaperone activity at recombinant human C-terminal FLAG-tagged pendrin P123S mutant expressed in HEK293 cells assessed as translocation of mutant protein from cytoplasm to plasma membrane at 1 to 10 mM measured after 12 hrs by DAPI staining based immunofluorescence microscopic analysis; type: cell-based
Outline: (§3)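 HEK293 cells stably expressing FLAG-tagged P123S pendrin were incubated 12 h with compound or 0.1% DMSO in dishes. WT-pendrin cells given vehicle served as reference. Cells were fixed in paraformaldehyde, blocked in 1% BSA, stained with anti-FLAG/Alexa Fluor 546 secondary plus DAPI, and membrane versus cytoplasmic localization was judged by confocal imaging.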

[5] = tested on: T1, Pendrin (Homo sapiens), O43511 [P123S]; test: Chaperone activity at recombinant human C-terminal FLAG-tagged pendrin P123S mutant expressed in HEK293 cells assessed as increase in fluorescence intensity ratio of plasma membrane to cytoplasm measured after 12 hrs by DAPI staining based immunofluorescence microscopic method; type: cell-based; outline: as §2
[6] = tested on: T1, Pendrin (Homo sapiens), O43511 [P123S]; test: Chaperone activity at recombinant human C-terminal FLAG-tagged pendrin P123S mutant expressed in HEK293 cells assessed as intracellular localization of mutant protein in plasma membrane at 10 mM incubated for 12 hrs followed by compound washout measured after 12 hrs by DAPI staining based immunofluorescence microscopic analysis; type: cell-based; outline: as §1
[7] = tested on: T1, Pendrin (Homo sapiens), O43511 [P123S]; test: Chaperone activity at recombinant human C-terminal FLAG-tagged pendrin P123S mutant expressed in HEK293 cells assessed as translocation of mutant protein from cytoplasm to plasma membrane at 3 mM measured after 12 hrs by DAPI staining based immunofluorescence microscopic analysis; type: cell-based; outline: as §3
[8] = tested on: T1, Pendrin (Homo sapiens), O43511 [P123S]; test: Chaperone activity at recombinant human C-terminal FLAG-tagged pendrin P123S mutant expressed in HEK293 cells assessed as increase in localization of protein mutant in plasma membrane at 1 to 30 mM after 12 hrs by DAPI staining based immunofluorescence microscopic analysis; type: cell-based
Outline: (§4)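 Stable P123S pendrin HEK293 cells were screened in 96-well plates after 12 h exposure to compound or 0.1% DMSO. WT cells with vehicle served as positive control. Cells were anti-FLAG/DAPI immunostained, and about 100 cells per field across 100 fields were imaged by automated high-content analysis. The read-out was cytoplasmic fluorescence intensity in a 5-pixel band 2–7 pixels inside the cell outline.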

HEK293 [9] = test: Induction of HEK293 cell aggregation measured after 12 hrs by DAPI staining based immunofluorescence microscopic method; conditions: human, hek293, 12 h
Outline: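 Stable P123S pendrin HEK293 cells were incubated with compound for 12 h in 35 mm dishes, then immunostained with anti-FLAG and DAPI. Cell aggregation was observed under a fluorescence microscope.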

HEK293 [10] = test: Cytotoxicity against HEK293 cells harboring pendrin P123S mutant assessed as decrease in cell viability at 15 mM after 72 hrs by MTT assay; type: cell-based; conditions: human, hek293, 72 h, 15000 µM
[11] = tested on: T1, Pendrin (Homo sapiens), O43511 [P123S]; test: Chaperone activity at recombinant human C-terminal FLAG-tagged pendrin P123S mutant expressed in HEK293 cells assessed as fluorescence intensity ratio of plasma membrane to cytoplasm at 0.1 mM measured after 12 hrs by DAPI staining based immunofluorescence microscopic method; type: cell-based; outline: as §2
[12] = tested on: T1, Pendrin (Homo sapiens), O43511 [P123S]; test: Chaperone activity at recombinant human C-terminal FLAG-tagged pendrin P123S mutant expressed in HEK293 cells assessed as translocation of mutant protein from cytoplasm to plasma membrane at 0.1 mM measured after 12 hrs by DAPI staining based immunofluorescence microscopic analysis; type: cell-based; outline: as §3
[13] = tested on: T1, Pendrin (Homo sapiens), O43511 [P123S]; test: Chaperone activity at recombinant human C-terminal FLAG-tagged pendrin P123S mutant expressed in HEK293 cells assessed as intracellular localization of mutant protein in plasma membrane at 0.1 mM incubated for 12 hrs followed by compound washout measured after 12 hrs by DAPI staining based immunofluorescence microscopic analysis; type: cell-based; outline: as §1
[14] = tested on: T1, Pendrin (Homo sapiens), O43511 [P123S]; test: Chaperone activity at recombinant human C-terminal FLAG-tagged pendrin P123S mutant expressed in HEK293 cells assessed as increase in localization of protein mutant in plasma membrane at 0.03 to 1 mM after 12 hrs by DAPI staining based immunofluorescence microscopic analysis; type: cell-based; outline: as §4
[15] = tested on: T1, Pendrin (Homo sapiens), O43511 [P123S]; test: Potency index, ratio of compound effect to salicylate effect for chaperone activity at recombinant human C-terminal FLAG-tagged pendrin P123S mutant expressed in HEK293 cells assessed as translocation of mutant protein from cytoplasm to plasma membrane; type: cell-based
[16] = tested on: T1, Pendrin (Homo sapiens), O43511 [P123S]; test: Chaperone activity at recombinant human C-terminal FLAG-tagged pendrin P123S mutant expressed in HEK293 cells assessed as fluorescence intensity ratio of plasma membrane to cytoplasm at 0.3 mM measured after 12 hrs by DAPI staining based immunofluorescence microscopic method; type: cell-based; outline: as §2
[17] = tested on: T1, Pendrin (Homo sapiens), O43511 [P123S]; test: Chaperone activity at recombinant human C-terminal FLAG-tagged pendrin P123S mutant expressed in HEK293 cells assessed as intracellular localization of mutant protein in plasma membrane at 0.1 mM incubated for 12 hrs followed by compound washout measured after 6 hrs by DAPI staining based immunofluorescence microscopic analysis; type: cell-based; outline: as §1

Row | Structure (SMILES) | IC50 (HEK293 [1]) [mM] | Activity [8] | Activity (HEK293 [10]) [%] | also measured
1 | Cc1ccc(O)c(C(=O)O)c1 | 9.8 |  |  | Activity [2]: Active; Ratio [3]: 1.7; Activity [4]: Active; Activity [5]: Dose-dependent effect
2 | O=C(O)c1cc([N+](=O)[O-])ccc1O | 5.3 | Active |  | Activity [6]: Active; Activity [2]: Active; Activity [7]: Active; Ratio [3]: 1.3; Activity [5]: Dose-dependent effect
3 | O=C(O)Cc1ccccc1O | 12.1 | Active |  | 
4 | CC(O)CC(=O)O (stereo unspecified) | > 15 | Active |  | 
5 | O=C(O)c1ccc([N+](=O)[O-])cc1O | 12.5 | Active |  | Activity (HEK293 [9]): Toxic
6 | Nc1cccc(CO)c1 | > 15 |  | 46.7 | 
7 | OCCc1ccccc1O | > 15 | Active | 38.3 | Activity (HEK293 [9]): Toxic
8 | Nc1ccc(CO)cc1 | 12.7 |  |  | 
9 | OB(O)c1ccccc1O | > 15 | Active | 22.3 | Activity (HEK293 [9]): Toxic
10 | Nc1ccccc1CCO | > 15 | inactive | 35.8 | 
11 | O=C(O)c1c(O)cccc1O | 10.6 | inactive |  | 
12 | O=C(O)c1cccc(O)c1O [2,3-DIHYDROXYBENZOIC ACID] | > 15 | inactive | 47.4 | 
13 | Nc1ccccc1C(=O)O [ANTHRANILIC ACID] | > 15 | inactive | 46.9 | 
14 | CC(=O)Oc1ccccc1C(=O)O [ASPIRIN] | 10.2 | inactive |  | 
15 | O=C(O)c1cc(O)ccc1O [GENTISIC ACID] | > 15 | inactive | 46.8 | 
16 | Nc1ccccc1CO [ISATOIC ANHYDRIDE] |  |  |  | Ratio [11]: 0.9; Activity [12]: Active; Activity [13]: Active; Activity [14]: Active; Ratio [15]: 100; Ratio [16]: 1.8; Activity [5]: Dose-dependent effect; Activity [17]: Active
17 | O=C(O)CC(=O)O [MALONIC ACID] | 9.7 |  |  | 
18 | Nc1ccc(O)c(C(=O)O)c1 [MESALAMINE] | > 15 | inactive | 35.5 | 
19 | O=C(O)c1ccc(O)c(O)c1 [PROTOCATECHUIC ACID] | > 15 | inactive | 37 | 
20 | OCc1ccccc1O [SALICYL ALCOHOL] | > 15 | inactive | 25.3 | 
21 | O=C(O)c1ccccc1O [SALICYLIC ACID] | > 15 |  | 4.2 | Activity [2]: inactive; Ratio [3]: 1; Activity [5]: Dose-dependent effect
22 | O=C(O)c1ccccc1S [THIOSALICYLIC ACID] | 12.7 | inactive |  | 
